The values that follow come from ChEMBL document CHEMBL1932980, “Structure-activity relationships of 2-amino-3-aroyl-4-[(4-arylpiperazin-1-yl)methyl]thiophenes. Part 2: Probing the influence of diverse substituents at the phenyl of the arylpiperazine moiety on allosteric enhancer activity at the A₁ adenosine receptor” (Bioorg Med Chem, 2012).

Test [1] deals with T1, Adenosine receptor A3 (Homo sapiens) (UniProt P0DMS8).
T1 sequence (whole entry): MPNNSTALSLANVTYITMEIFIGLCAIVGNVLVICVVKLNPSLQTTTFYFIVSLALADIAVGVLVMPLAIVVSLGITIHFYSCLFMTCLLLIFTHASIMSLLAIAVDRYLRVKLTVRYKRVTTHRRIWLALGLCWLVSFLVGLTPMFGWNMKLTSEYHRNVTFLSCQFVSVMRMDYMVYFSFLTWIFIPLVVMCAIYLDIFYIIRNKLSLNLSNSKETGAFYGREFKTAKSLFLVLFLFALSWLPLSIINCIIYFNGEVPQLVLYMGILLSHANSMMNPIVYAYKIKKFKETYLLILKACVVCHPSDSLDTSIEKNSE
In words: Displacement of [3H]MRE3008F20 from recombinant human A3 adenosine receptor expressed in CHO cells at 10 uM after 120 mins by scintillation counting. In kind it is cell-based. Put shortly: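 Membranes from hA3CHO cells incubated with 2 nM [3H]MRE 3008F20 in 50 mM Tris–HCl, 10 mM MgCl2, 1 mM EDTA, pH 7.4 at 4 °C for 120 min. Compound added from a 100-fold DMSO stock, 1% DMSO final, also in controls. Separated by GF/B filtration and counted by scintillation. Result given as % of control specific binding.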
For orientation: In a radioligand displacement assay an active substance lowers the binding of a labelled ligand.

For test [2], the target named is T2, Adenosine receptor A1 (Homo sapiens) (UniProt P30542).
T2 sequence (whole entry): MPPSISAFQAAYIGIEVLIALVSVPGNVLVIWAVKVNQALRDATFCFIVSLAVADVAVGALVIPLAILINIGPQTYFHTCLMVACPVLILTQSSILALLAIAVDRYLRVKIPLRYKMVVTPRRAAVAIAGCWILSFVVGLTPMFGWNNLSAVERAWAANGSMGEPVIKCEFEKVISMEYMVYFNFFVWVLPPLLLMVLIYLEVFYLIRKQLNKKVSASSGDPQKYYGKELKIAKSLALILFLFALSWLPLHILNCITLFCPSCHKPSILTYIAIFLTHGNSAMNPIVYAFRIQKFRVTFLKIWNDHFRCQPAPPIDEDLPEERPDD
In words: Allosteric enhancer activity at recombinant human A1 adenosine receptor expressed in CHO cells assessed as change in forskolin-induced cAMP production at 0.1 uM after 6 mins by radioimmunoassay. The format is functional, cell-based. Put shortly:
(§1)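 hA1CHO cells (about 8000 fmol/mg protein) thawed from low-passage stocks, grown in Ham's F-12 with 10% FBS and G-418, then plated 48 h. Test compound at 0.01, 0.1, 1 or 10 µM with CPA (0.05–0.1 nM) for 6 min at 36 °C. Stopped with HCl (final 50 mM). cAMP in acidified extracts measured by radioimmunoassay. Reference enhancer run in each experiment. Four experiments per concentration.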
(In general: cAMP levels reflect the balance of adenylyl cyclase and phosphodiesterase activity.)

Test [3] deals with T2, Adenosine receptor A1 (Homo sapiens). In words: Binding affinity to recombinant human A1 adenosine receptor allosteric site expressed in CHO cells assessed as potentiation of CCPA-induced [3H]DPCPX displacement at 10 uM after 90 mins relative to control. The format is cell-based. The method in brief:
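Competition of CCPA (0.01 nM–1 µM) against 1 nM [3H]DPCPX on hA1CHO membranes, run in triplicate, 90 min at 25 °C, in 50 mM Tris–HCl pH 7.4, with or without test compound at 10 µM. Nonspecific binding taken with 1 µM DPCPX. Ki by Cheng–Prusoff. Shift = Ki(CCPA)/Ki(CCPA + 10 µM compound).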

For test [4], the target named is Adenosine receptor A2a (Homo sapiens) (UniProt P29274). The test can be described thus: Displacement of [3H]ZM241385 from recombinant human A2A adenosine receptor expressed in CHO cells at 10 uM after 60 mins by scintillation counting. In kind it is cell-based. Put shortly: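 Membranes from hA2ACHO cells incubated with 1 nM [3H]ZM 241385 in 50 mM Tris–HCl, 10 mM MgCl2, pH 7.4 at 4 °C for 60 min. Compound added from a 100-fold DMSO stock, 1% DMSO final, also in controls. Separated by GF/B filtration and counted by scintillation. Result given as % of control specific binding.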
Adenosine receptor A2a (Homo sapiens), sequence (P29274 whole entry): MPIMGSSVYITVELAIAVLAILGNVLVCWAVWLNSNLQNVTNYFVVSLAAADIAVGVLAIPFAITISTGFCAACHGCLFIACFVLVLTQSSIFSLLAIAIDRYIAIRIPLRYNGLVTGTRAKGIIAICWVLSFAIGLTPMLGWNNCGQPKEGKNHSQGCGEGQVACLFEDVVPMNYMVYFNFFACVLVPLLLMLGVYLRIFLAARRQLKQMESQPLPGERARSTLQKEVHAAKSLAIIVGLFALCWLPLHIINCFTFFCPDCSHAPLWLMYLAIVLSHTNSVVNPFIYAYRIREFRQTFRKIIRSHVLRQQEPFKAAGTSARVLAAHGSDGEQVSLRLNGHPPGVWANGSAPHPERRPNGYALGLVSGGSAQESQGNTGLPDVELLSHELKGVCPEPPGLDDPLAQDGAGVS

Test [5] addresses T2, Adenosine receptor A1 (Homo sapiens). The test can be described thus: Displacement of [3H]DPCPX from recombinant human A1 adenosine receptor expressed in CHO cells at 10 uM after 120 mins by scintillation counting. In kind it is cell-based. The method in brief:
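Membranes from hA1CHO cells incubated with 1 nM [3H]DPCPX in 50 mM Tris–HCl pH 7.4 at 25 °C for 120 min. Compound added from a 100-fold DMSO stock, so 1% DMSO final, also present in controls. Bound ligand separated on GF/B filters and counted by scintillation. Result given as % of control specific binding.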

Test [6] shares this target. In words: Binding affinity to recombinant human A1 adenosine receptor allosteric site expressed in CHO cells assessed as [3H]DPCPX Bmax shift at 10 uM after 90 mins relative to control. The format is cell-based. Put shortly:
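Saturation binding of [3H]DPCPX (0.05–20 nM) to hA1CHO membranes, run in triplicate, 90 min at 25 °C, in 50 mM Tris–HCl pH 7.4, with or without test compound at final 10 µM. Nonspecific binding taken with 1 µM DPCPX. KD and Bmax fitted by LIGAND. Shift is the fold of Bmax increase over control.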

Test [7] has the same target. In words: Allosteric enhancer activity at recombinant human A1 adenosine receptor expressed in CHO cells assessed as change in forskolin-induced cAMP production at 0.01 uM after 6 mins by radioimmunoassay. The format is functional, cell-based. Put shortly:
as §1

For test [8] the target is unchanged. The test can be described thus: Allosteric enhancer activity at recombinant human A1 adenosine receptor expressed in CHO cells assessed as change in forskolin-induced cAMP production at 10 uM after 6 mins by radioimmunoassay. The format is functional, cell-based. The method in brief: as §1
Test [9] has the same target. In words: Allosteric enhancer activity at recombinant human A1 adenosine receptor expressed in CHO cells assessed as change in forskolin-induced cAMP production at 1 uM after 6 mins by radioimmunoassay. In kind it is functional, cell-based. The method in brief: as §1
Test [10] shares this target. In words: Binding affinity to recombinant human A1 adenosine receptor allosteric site expressed in CHO cells assessed as [3H]CCPA Bmax shift at 10 uM after 90 mins relative to control. In kind it is cell-based. Put shortly:
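Saturation binding of [3H]CCPA (0.05–20 nM) to hA1CHO membranes. Membranes pretreated with adenosine deaminase 3 UI/mL for 30 min at 37 °C. Run in triplicate, 90 min at 25 °C, in 50 mM Tris–HCl pH 7.4, with or without test compound at final 10 µM. Nonspecific binding taken with 1 µM R-PIA. Bmax fitted by LIGAND. Shift is the fold of Bmax increase over control.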

Each structure is given as a SMILES string.

The inhibition is the percentage by which the read-out fell short of the control. Consider `Nc1scc(CN2CCN(c3c(Cl)cccc3Cl)CC2)c1C(=O)c1ccc(Cl)cc1`, for which the results for the inhibition in test [1], in test [4] and in test [5] were 1%, 0% and 0%, respectively. Also, the Activity was 0% in [2], 15% in test [7], -47% in test [8] and -2.2% in [9]. Also, the fold change (FC) stood at 2.9 in [3], 0.9 in [6] and 3.3 in test [10].

Regarding `Nc1scc(CN2CCN(c3cccc(F)c3)CC2)c1C(=O)c1ccc(Cl)cc1`, the values for the inhibition in [1], in test [4] and in test [5] were 4%, 1% and 1%, respectively. The Activity was -37% in test [2], -18% in test [7], -82% in [8] and -86% in test [9]. For the same molecule, the fold change (FC) in test [3] was 3.9; in [6] it was 1; in test [10] it was 4.8.

On to `Nc1scc(CN2CCN(c3ccc(F)c(F)c3)CC2)c1C(=O)c1ccc(Cl)cc1`, for which the inhibition turned out to be 1% in test [1], 0% in test [4] and 0% in test [5]. For the same molecule, the Activity in [2] was -34%; in test [7], -3.2%; in test [8], -87%; in test [9] it was -78%. The figures for the fold change (FC) in [3], in test [6] and in test [10] were 5.5, 1.1 and 7.2, respectively.

As for `Nc1scc(CN2CCN(C(=O)c3ccc(Cl)cc3)CC2)c1C(=O)c1ccc(Cl)cc1`, the values for the inhibition in test [1], in [4] and in [5] were 0%, 0% and 1%, respectively. Further, the Activity in [2] is -10%; in [7], -6.2%; in test [8], -60%; in [9] it was -34%. For the same molecule, the fold change (FC) is 1.6 in test [3], 0.9 in test [6] and 1.6 in test [10].

Consider `Nc1scc(CN2CCN(c3cccc(C(F)(F)F)c3)CC2)c1C(=O)c1ccc(Cl)cc1`, for which the figures for the inhibition in test [1], in test [4] and in test [5] were 0%, 3% and 0%, respectively. Also, the Activity in test [2] was -30%; in [7] it was -8.2%; in [8], -80%; in test [9], -72%. The fold change (FC) is 4.3 in test [3], 1 in test [6] and 5.3 in test [10].

For `Nc1scc(CN2CCN(c3c(F)cc(F)cc3F)CC2)c1C(=O)c1ccc(Cl)cc1`, the inhibition in [1], in [4] and in [5] was 0% throughout. The Activity in test [2] is -3.9%; in [7], 4.2%; in [8], -78%; in test [9], -56%. Besides, the values for the fold change (FC) in [3], in test [6] and in test [10] were 3.6, 1 and 4.5, respectively.

`Nc1scc(CN2CCN(c3cc(F)ccc3F)CC2)c1C(=O)c1ccc(Cl)cc1`: the values for the inhibition in [1], in test [4] and in [5] were 2%, 0% and 1%, respectively. The Activity in test [2] is -13%; in [7], 3.1%; in test [8], -80%; in [9] it was -59%. Besides, the fold change (FC) in [3] turned out to be 3.8; in test [6] it was 1; in [10], 4.7.

Take `Nc1scc(CN2CCN(C3CCCC3)CC2)c1C(=O)c1ccc(Cl)cc1`: the inhibition in [1] is 3%; in test [4], 3%; in test [5], 0%. In addition, the Activity is 2.1% in test [2], 9.1% in test [7], -30% in [8] and 10% in [9]. For the same molecule, the fold change (FC) is 1.3 in test [3], 0.9 in [6] and 1.1 in test [10].

Turning to `Nc1scc(CN2CCN(c3ccc(Cl)cc3F)CC2)c1C(=O)c1ccc(Cl)cc1`, the inhibition was 1% in test [1], 0% in test [4] and 0% in test [5]. The Activity in test [2] was -9.4%; in test [7], -9.2%; in test [8], -81%; in [9], -57%. For the same molecule, the figures for the fold change (FC) in test [3], in test [6] and in [10] were 4.3, 1 and 5.3, respectively.

Turning to `Nc1scc(CN2CCN(c3cccnc3)CC2)c1C(=O)c1ccc(Cl)cc1`, the inhibition in test [1], in test [4] and in test [5] was 0% throughout. In addition, the Activity in test [2] is 3.4%; in test [7], 3.2%; in [8], -23%; in test [9], -2.7%. The fold change (FC) in test [3] was determined as 1.4; in [6] it was 0.9; in [10], 1.3.

For the molecule `Nc1scc(CN2CCN(CCCc3ccc(Cl)cc3)CC2)c1C(=O)c1ccc(Cl)cc1`, the inhibition in test [1], in test [4] and in test [5] was 0% throughout. Further, the Activity was -3% in test [2], 0% in test [7], -76% in [8] and -30% in test [9]. In addition, the results for the fold change (FC) in [3], in [6] and in test [10] were 1.6, 0.9 and 1.6, respectively.

As to `Nc1scc(CN2CCN(c3ccccc3Cl)CC2)c1C(=O)c1ccc(Cl)cc1`, the inhibition in test [1] is 0%; in test [4], 1%; in test [5], 2%. Further, the Activity in test [2] is 2%; in test [7], -2.1%; in test [8], -18%; in test [9] it was -5.2%. Further, the fold change (FC) in test [3] stood at 1.4; in test [6], 0.9; in test [10] it was 1.2.
